Test system: Fibroblast
Experiment: Multiplex assay against human fibroblast
Type: toxicity, cell-based
How it was run: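 Tubulin, mitochondrial-mass and membrane-permeability phenotypes are per cents of healthy-nucleus cells. Cells were gated by CellPathfinder machine learning into Hoechst high-intensity objects or normal cells, normal cells into healthy, pyknosed or fragmented nuclei, and pyknosed cells into mitotic or apoptotic. Before that, live cells stained at seeding with Hoechst33342, BioTracker Green Microtubule Cytoskeleton Dye, MitoTracker Red and Annexin V Alexa Fluor 680 were imaged on a CQ1 microscope at 37°C and 5% CO2 after compound addition.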

[1] = 12 h, 1 µM, compound concentration 1 uM, replicate 1
[2] = 12 h, 1 µM, compound concentration 1 uM, replicate 2
[3] = 12 h, 10 µM, compound concentration 10 uM, replicate 1
[4] = 12 h, 10 µM, compound concentration 10 uM, replicate 2
[5] = 24 h, 1 µM, compound concentration 1 uM, replicate 1
[6] = 24 h, 1 µM, compound concentration 1 uM, replicate 2
[7] = 24 h, 10 µM, compound concentration 10 uM, replicate 1
[8] = 24 h, 10 µM, compound concentration 10 uM, replicate 2
[9] = 48 h, 1 µM, compound concentration 1 uM, replicate 1
[10] = 48 h, 1 µM, compound concentration 1 uM, replicate 2
[11] = 48 h, 10 µM, compound concentration 10 uM, replicate 1
[12] = 48 h, 10 µM, compound concentration 10 uM, replicate 2

## CN1CCC[C@@H]1CCO[C@](C)(c1ccccc1)c1ccc(Cl)cc1.O=C(O)/C=C/C(=O)O [CLEMASTINE FUMARATE]
[1]
  Population Apoptotic (%): 61%
  Population Fragmented Nuclei (%): 35%
  Population Healthy Nuclei (%): 39%
  Population Hoechst High Intensity Objects (%): 20%
  Population Membrane Permeable-Phenotype (%): 13%
  Population Mitochondria Different-Phenotype (%): 10%
  Population Mitotic Cells (%): 38%
  Population Normal (%): 79%
  Population Pyknosed Nuclei (%): 24%
  Population Tubulin-Different-Phenotype (%): 37%
  Total Cell Count: 92
[2]
  Population Apoptotic (%): 50%
  Population Fragmented Nuclei (%): 15%
  Population Healthy Nuclei (%): 76%
  Population Hoechst High Intensity Objects (%): 1%
  Population Membrane Permeable-Phenotype (%): 3%
  Population Mitochondria Different-Phenotype (%): 6%
  Population Mitotic Cells (%): 50%
  Population Normal (%): 98%
  Population Pyknosed Nuclei (%): 7%
  Population Tubulin-Different-Phenotype (%): 3%
  Total Cell Count: 78
[3]
  Population Apoptotic (%): 69%
  Population Fragmented Nuclei (%): 26%
  Population Healthy Nuclei (%): 43%
  Population Hoechst High Intensity Objects (%): 10%
  Population Membrane Permeable-Phenotype (%): 11%
  Population Mitochondria Different-Phenotype (%): 49%
  Population Mitotic Cells (%): 30%
  Population Normal (%): 90%
  Population Pyknosed Nuclei (%): 29%
  Population Tubulin-Different-Phenotype (%): 77%
  Total Cell Count: 160
[4]
  Population Apoptotic (%): 85%
  Population Fragmented Nuclei (%): 19%
  Population Healthy Nuclei (%): 41%
  Population Hoechst High Intensity Objects (%): 21%
  Population Membrane Permeable-Phenotype (%): 6%
  Population Mitochondria Different-Phenotype (%): 86%
  Population Mitotic Cells (%): 14%
  Population Normal (%): 78%
  Population Pyknosed Nuclei (%): 38%
  Population Tubulin-Different-Phenotype (%): 40%
  Total Cell Count: 46
[5]
  Population Apoptotic (%): 63%
  Population Fragmented Nuclei (%): 36%
  Population Healthy Nuclei (%): 50%
  Population Hoechst High Intensity Objects (%): 32%
  Population Membrane Permeable-Phenotype (%): 20%
  Population Mitochondria Different-Phenotype (%): 17%
  Population Mitotic Cells (%): 36%
  Population Normal (%): 67%
  Population Pyknosed Nuclei (%): 13%
  Population Tubulin-Different-Phenotype (%): 60%
  Total Cell Count: 118
[6]
  Population Apoptotic (%): 18%
  Population Fragmented Nuclei (%): 14%
  Population Healthy Nuclei (%): 70%
  Population Hoechst High Intensity Objects (%): 0%
  Population Membrane Permeable-Phenotype (%): 5%
  Population Mitochondria Different-Phenotype (%): 13%
  Population Mitotic Cells (%): 81%
  Population Normal (%): 99%
  Population Pyknosed Nuclei (%): 15%
  Population Tubulin-Different-Phenotype (%): 6%
  Total Cell Count: 107
[7]
  Population Apoptotic (%): 78%
  Population Fragmented Nuclei (%): 34%
  Population Healthy Nuclei (%): 48%
  Population Hoechst High Intensity Objects (%): 16%
  Population Membrane Permeable-Phenotype (%): 9%
  Population Mitochondria Different-Phenotype (%): 76%
  Population Mitotic Cells (%): 21%
  Population Normal (%): 83%
  Population Pyknosed Nuclei (%): 17%
  Population Tubulin-Different-Phenotype (%): 85%
  Total Cell Count: 190
[8]
  Population Apoptotic (%): 76%
  Population Fragmented Nuclei (%): 21%
  Population Healthy Nuclei (%): 36%
  Population Hoechst High Intensity Objects (%): 12%
  Population Membrane Permeable-Phenotype (%): 26%
  Population Mitochondria Different-Phenotype (%): 86%
  Population Mitotic Cells (%): 23%
  Population Normal (%): 87%
  Population Pyknosed Nuclei (%): 41%
  Population Tubulin-Different-Phenotype (%): 26%
  Total Cell Count: 47
[9]
  Population Apoptotic (%): 50%
  Population Fragmented Nuclei (%): 46%
  Population Healthy Nuclei (%): 45%
  Population Hoechst High Intensity Objects (%): 27%
  Population Membrane Permeable-Phenotype (%): 24%
  Population Mitochondria Different-Phenotype (%): 2%
  Population Mitotic Cells (%): 50%
  Population Normal (%): 72%
  Population Pyknosed Nuclei (%): 8%
  Population Tubulin-Different-Phenotype (%): 42%
  Total Cell Count: 136
[10]
  Population Apoptotic (%): 0%
  Population Fragmented Nuclei (%): 48%
  Population Healthy Nuclei (%): 51%
  Population Hoechst High Intensity Objects (%): 16%
  Population Membrane Permeable-Phenotype (%): 11%
  Population Mitochondria Different-Phenotype (%): 14%
  Population Mitotic Cells (%): 0%
  Population Normal (%): 83%
  Population Pyknosed Nuclei (%): 0%
  Population Tubulin-Different-Phenotype (%): 50%
  Total Cell Count: 97
[11]
  Population Apoptotic (%): 78%
  Population Fragmented Nuclei (%): 38%
  Population Healthy Nuclei (%): 45%
  Population Hoechst High Intensity Objects (%): 24%
  Population Membrane Permeable-Phenotype (%): 8%
  Population Mitochondria Different-Phenotype (%): 72%
  Population Mitotic Cells (%): 21%
  Population Normal (%): 75%
  Population Pyknosed Nuclei (%): 15%
  Population Tubulin-Different-Phenotype (%): 83%
  Total Cell Count: 197
[12]
  Population Apoptotic (%): 75%
  Population Fragmented Nuclei (%): 47%
  Population Healthy Nuclei (%): 50%
  Population Membrane Permeable-Phenotype (%): 3%
  Population Mitochondria Different-Phenotype (%): 60%
  Population Mitotic Cells (%): 25%
  Population Pyknosed Nuclei (%): 2%
  Population Tubulin-Different-Phenotype (%): 97%
  Total Cell Count: 258
